Source: PubChem BioAssay
This is a sample that favours compounds with a hit; in the whole collection about 5.8% have one here.
T cruzi growth-1: T. cruzi proliferation inhibition; T. cruzi beta-gal in NIH3T3, GalScreen luminescence, 90 h; inhibition, % at 8.34 µM; 77,000 compounds, 5.9% hits; AID 624255;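 active means mean inhibition above about 93%, with at least 55% of replicates each passing it, limit read from the data, passing the limit was not always enough; inconclusive means only one of those two conditions holds; inactive means neither condition holds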
GASC1 inh: blocks human GASC-1 (KDM4C) demethylase activity | GST-KDM4C 2-372, H3K9me3 peptide, LANCE TR-FRET | inhibition, % at 12.5 µM | 96,000 compounds, 0.15% hits;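 active means mean replicate inhibition above about 25%, with at least 55% of replicates also reaching it, limit read from the data, passing the limit was not always enough; inconclusive means only one of those two conditions met; inactive means neither condition met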
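Compound: one test concentration per compound; Material: GST-GASC-1 enzyme fragment 2-372; Amount: GASC-1 enzyme at 10 nM final in reaction; Also added: H3K9me3 peptide substrate, Fe(II), 2-oxoglutarate; Technique: LANCE TR-FRET; Times: 30 min demethylation and 1 h detection at room temperature.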
Pf Dd2 growth: P. falciparum Dd2 growth inhibition | SYBR Green, 72 h; stronger effect = lower value | activity change, % at 10 µM | 94,000 compounds, 2.3% hits; in the data active means activity change below about -80%; inconclusive means no clear call, values can overlap the other calls
IDH1 R132H inh: IDH1 R132H (human) inhibition | O75874 | IDH1 R132H reductase, diaphorase/resazurin fluorescence, 60 min | inhibition, % at 10 µM | 70,000 compounds, 0.18% hits | AID 624101; in the data active means inhibition above about 34%; inconclusive means no clear call, values can overlap the other calls; inactive means below about 11%;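 further: 0% = DMSO and 100% = no enzyme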
Target sequence (O75874 whole entry R132H): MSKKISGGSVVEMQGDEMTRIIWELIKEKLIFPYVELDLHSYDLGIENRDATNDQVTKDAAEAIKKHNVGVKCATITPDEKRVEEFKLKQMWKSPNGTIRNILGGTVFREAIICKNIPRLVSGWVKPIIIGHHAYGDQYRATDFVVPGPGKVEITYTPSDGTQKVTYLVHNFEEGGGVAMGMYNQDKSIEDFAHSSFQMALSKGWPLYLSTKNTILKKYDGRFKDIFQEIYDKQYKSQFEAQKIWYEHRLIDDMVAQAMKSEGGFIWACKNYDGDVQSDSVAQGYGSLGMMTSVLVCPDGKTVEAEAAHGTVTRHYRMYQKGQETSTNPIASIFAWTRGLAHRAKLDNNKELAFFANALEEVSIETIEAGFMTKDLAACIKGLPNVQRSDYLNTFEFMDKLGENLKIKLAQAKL
T cruzi growth-2: inhibitors of T. cruzi proliferation; shares compounds with T cruzi growth-1; T. cruzi beta-gal in NIH3T3, GalScreen luminescence, 90 h; inhibition, % at 8.35 µM; 5,600 compounds, 72% hits; AID 651739;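 active means mean replicate inhibition above about 95% and at least 55% of replicates individually reaching it, limit read from the data; inconclusive means only one of the two criteria is met; inactive means neither criterion is met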
T cruzi growth-3: Trypanosoma cruzi proliferation inhibition. shares compounds with T cruzi growth-1. T. cruzi beta-gal in NIH3T3, GalScreen luminescence, 90 h. inhibition, % at 2.09 µM. 5,600 compounds, 21% hits. AID 651740;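 active means mean inhibition above about 95%, with at least 55% of replicates also reaching it, limit read from the data; inconclusive means meets just one of the two conditions; inactive means meets neither condition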;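 further: plate controls were neutral control median for no effect and positive control median for full effect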
3T3 cytotox: cytotoxicity in mouse NIH/3T3 fibroblasts | shares compounds with T cruzi growth-1 | NIH/3T3 viability, CellTiter-Glo ATP luminescence, 90 h | cytotoxicity (signal decrease), % at 8.35 µM | 5,600 compounds, 14% hits | AID 651742;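 active means mean signal decrease across replicates above about 35% based on untreated-well scatter, with enough replicates individually passing, limit read from the data; inconclusive means no rule stated though some were filed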;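 further: 0% = median of neutral control wells and 100% = median of positive control wells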
NIH3T3 tox 2: kills mouse NIH/3T3 fibroblasts; shares compounds with T cruzi growth-1; NIH/3T3 viability, CellTiter-Glo ATP luminescence, 90 h; inhibition, % at 24.9 µM; 5,600 compounds, 56% hits; AID 651744;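 active means mean loss of cell viability signal at or above a set limit, and enough replicates individually reaching it; inconclusive means meets only the mean limit or only the replicate share; inactive means meets neither condition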;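 further: 0% = median of neutral control wells and 100% = median of positive control wells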
Starred values were filed as active, the others as inactive; ? = inconclusive; · = no result given.

SMILES	T cruzi growth-1	GASC1 inh	Pf Dd2 growth	IDH1 R132H inh	T cruzi growth-2	T cruzi growth-3	3T3 cytotox	NIH3T3 tox 2
C[C@H](CO)N1C[C@H](C)[C@@H](CN(C)C(=O)Cc2ccccn2)Oc2cc(C#Cc3ccccc3)ccc2S1(=O)=O	68.1	3.5	-73.3	1.7	·	·	·	·
COc1ccc(S(=O)(=O)N(C)C[C@@H]2Oc3c(NC(=O)Nc4cccc5ccccc45)cccc3C(=O)N([C@H](C)CO)C[C@@H]2C)cc1	125.8*	10.6	-92.0*	-0.5	?	64.9	33.4	30.2*
CCn1c(SCC(=O)Nc2ccccc2OC)nnc1-c1ccc(Br)cc1	·	·	·	0.1	·	·	·	·
COc1ccc(C#Cc2ccc3c(c2)[C@H]2[C@H](CCN2C(=O)C2CCCCC2)[C@@H](CO)N3)cc1	83.9	-0.3	-54.6	·	·	·	·	·
CN(C)c1ccc2c(c1)[C@@H]1C[C@H](CC(=O)O)O[C@@H](CO)[C@@H]1O2	40.2	13.9	26.7	-16.3	·	·	·	·
COc1ccc2c(c1)c(=O)oc1cc(OCC(=O)Nc3cc(C)cc(C)c3)ccc12	·	·	·	-0.3	·	·	·	·
C[C@H]1CN([C@@H](C)CO)C(=O)Cc2cc(NS(=O)(=O)c3cn(C)cn3)ccc2O[C@H]1CN(C)Cc1ccc(Oc2ccccc2)cc1	-0.3	0.2	0.5	-4.4	·	·	·	·
CN1c2ccc(Br)cc2[C@H]2[C@H](CCN2S(=O)(=O)c2cccc(F)c2)[C@H]1CO	?	0.5	30.5	·	97.1*	55.3	-11.3	27.2
CC(=O)Nc1sc2c(c1C(=O)O)CCc1ccccc1-2	·	·	·	2.0	·	·	·	·
O=C(Nc1ccccc1F)N1CCCCN2[C@H](C1)[C@H](c1ccc(/C=C/c3ccccc3)cc1)[C@@H]2CO	115.9*	-0.6	-14.2	·	109.7*	51.2	3.7	46.8*
Cc1cc(Br)ccc1NC(=O)CCCN1C(=O)c2ccccc2C1=O	·	·	·	0.6	·	·	·	·
O=C(CCO[C@@H]1O[C@H](CO)[C@@H](O)[C@H](O)[C@H]1O)c1ccc(O)cc1	·	·	·	0.4	·	·	·	·
Cc1cc(C)c(NC(=O)CN(c2ccc(Oc3ccccc3)cc2)S(C)(=O)=O)c(C)c1	·	·	·	0.5	·	·	·	·
Cc1ccc(-c2ccc([C@@H]3[C@H]4CN(C(=O)c5ccc(F)cc5)CCCCN4[C@H]3CO)cc2)cc1	110.9*	1.6	7.5	·	103.1*	65.9	31.9	84.6*
COc1cccc(N(CC(=O)Nc2cccc(Cl)c2)S(C)(=O)=O)c1	·	·	·	0.4	·	·	·	·
O=C(O)CSc1nc2cc(N3CCOCC3)c(F)cc2[nH]1	·	·	·	0.0	·	·	·	·
C/C=C/c1ccc2c(c1)O[C@H](CN(C)Cc1ccc(F)cc1)[C@@H](C)CN([C@H](C)CO)S2(=O)=O	103.6*	-0.9	-58.2	0.4	?	93.0	?	106.0*
Cc1ccc(S(=O)(=O)Nc2ccc3c(c2)C(=O)N([C@@H](C)CO)C[C@@H](C)[C@H](CN(C)S(=O)(=O)c2ccccc2)OCCCC[C@H](C)O3)cc1	57.4	-0.4	-27.4	·	·	·	·	·
COc1cccc(CNC(=O)[C@@H]2[C@@H](CO)[C@@H]3Cn4c(cccc4=O)[C@H]2N3C(=O)C2CCCCC2)c1	95.5*	-0.5	·	·	42.2	25.7	19.6	1.0
Cc1ccccc1S(=O)(=O)N1CC[C@@H]2[C@H](CO)N(C)c3ccc(Br)cc3[C@@H]21	131.0*	-0.3	-4.7	·	106.8*	37.5	10.6	71.8*
C[C@H]1CN([C@@H](C)CO)S(=O)(=O)c2ccc(C#CCN(C)C)cc2O[C@H]1CN(C)C(=O)CC1CC1	?	6.7	3.2	0.4	99.5*	77.9	2.0	9.4
COc1ccc(C#Cc2ccc3c(c2)[C@@H]2[C@@H](CCN2C(=O)C2CC2)[C@@H](CO)N3)cc1	108.7*	-1.7	-48.0	·	110.2*	34.4	20.0	45.5*
COc1ccc(S(=O)(=O)N(C)C[C@@H]2Oc3ccc(NS(=O)(=O)c4ccc(Cl)cc4)cc3CC(=O)N([C@@H](C)CO)C[C@@H]2C)cc1	23.4	-1.4	-82.5*	-2.1	·	·	·	·
CN(C)C(=O)c1ccc(-c2ccc([C@H]3[C@@H](CO)N4CCCCN(C(=O)C5CCC5)C[C@H]34)cc2)cc1	113.3*	·	7.4	·	96.5*	?	-11.0	11.7
C[C@@H]1CN([C@@H](C)CO)S(=O)(=O)c2ccc(-c3ccncc3)cc2O[C@H]1CN(C)C(=O)C1CCC1	108.1*	2.1	-13.8	8.4	102.8*	77.5	5.2	45.7*
SMILES	T cruzi growth-1	GASC1 inh	Pf Dd2 growth	IDH1 R132H inh	T cruzi growth-2	T cruzi growth-3	3T3 cytotox	NIH3T3 tox 2
COc1ccc2c3c(n(C)c2c1)[C@H](CO)N(C(=O)C1CCC1)CC31CCN(C(=O)Nc2cccc(F)c2)CC1	·	-0.1	-64.5	·	·	·	·	·
Cc1ccccc1S(=O)(=O)N1CC[C@@H]2[C@H]1c1cc(-c3ccccc3)ccc1N(C)[C@H]2CO	97.8*	-0.5	-70.3	·	107.4*	115.0*	12.2	103.3*
CO[C@@H](CN(C)S(=O)(=O)c1cccc(Cl)c1)[C@H](C)CN([C@@H](C)CO)S(=O)(=O)c1ccc(Cl)cc1	102.7*	-0.2	-13.3	-0.4	?	23.0	?	75.6*
CCC(=O)N(C)C[C@@H]1Oc2cc(C#CCN(C)C)ccc2S(=O)(=O)N([C@@H](C)CO)C[C@H]1C	101.7*	18.9	1.9	1.8	102.4*	80.5	-6.2	-6.6
C[C@H]1CCCCO[C@H](CN(C)Cc2ccc(C(F)(F)F)cc2)[C@@H](C)CN([C@@H](C)CO)C(=O)c2cc(NC(=O)Nc3cccc4ccccc34)ccc2O1	?	-1.5	1.9	·	97.4*	109.4*	-3.5	15.4
COc1cccn(Cc2nnc(SCC(=O)c3ccccc3)o2)c1=O	·	·	·	-2.1	·	·	·	·
CC1(C)CC(NC(=O)C(=O)NCC2COc3ccccc3O2)CC(C)(C)N1 (configuration not stated)	·	·	·	0.4	·	·	·	·
COc1ccc(-c2ccc3c(c2)[C@@H]2[C@@H](CCN2C(=O)Cc2cccnc2)[C@@H](CO)N3C)cc1	80.8	1.6	-0.2	·	·	·	·	·
COC1=CC(=O)OC(CCc2ccc(OC)c(OC)c2)C1 (configuration not stated)	·	·	·	0.0	·	·	·	·
Cc1ccc(S(=O)(=O)N(C)C[C@H]2Oc3c(cccc3N(C)C)C(=O)N([C@H](C)CO)C[C@@H]2C)cc1	?	-1.0	-0.2	-5.3	98.7*	15.2	8.2	27.8*
OC[C@@H]1[C@H](c2ccc(-c3ccc(F)cc3)cc2)[C@H]2CN(Cc3ccncc3)CCCCN12	107.9*	3.0	-57.0	·	92.1	70.4	?	103.7*
